Legend:
[1] = tested on: Mus musculus; assay: Antitumor activity against P-388 Leukemia in female BDF1 mice expressed as percent T/C at dose 50 mg/kg; type: functional
Procedure, shortened: (§1)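 P-388 leukemia, 10⁶ cells implanted ip in BDF₁ mice, five per group. Test agents dissolved or suspended in 0.3% CMC-Na and dosed orally once daily for 9 days, beginning 1 day after implantation. Activity expressed as treated/control ratio of median survival time.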

[2] = tested on: P388; assay: Percentage change in median survival time of P388 (leukemia) inoculated female mice following 25 mg/kg p.o.; conditions: route oral
[3] = tested on: P388; assay: Percentage change in median survival time of P388 (leukemia) inoculated female mice following 100 mg/kg p.o.; conditions: route oral
[4] = tested on: P388; assay: Percentage change in median survival time of P388 (leukemia) inoculated female mice following 200 mg/kg p.o.; conditions: route oral
[5] = tested on: Mus musculus; assay: Antitumor activity against P-388 Leukemia in female BDF1 mice expressed as percent T/C at dose 12.5 mg/kg; type: functional; procedure, shortened: as §1
[6] = tested on: Mus musculus; assay: Antitumor activity against L-1210 cells in female BDF1 mice expressed as percent T/C at dose 100 mg/kg; type: functional
Procedure, shortened: (§2)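 L-1210 leukemia, 10⁶ cells implanted ip into BDF₁ mice (five females per group, 17–23 g). Compound dissolved or suspended in 0.3% CMC-Na, given orally once daily for 5 days starting 1 day after implantation. Activity taken as the ratio of median survival time, treated vs control.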

[7] = tested on: Mus musculus; assay: Antitumor activity against L-1210 cells in female BDF1 mice expressed as percent T/C at dose 200 mg/kg; type: functional; procedure, shortened: as §2
[8] = tested on: Mus musculus; assay: Antitumor activity against L-1210 cells in female BDF1 mice expressed as percent T/C at dose 300 mg/kg; type: functional; procedure, shortened: as §2
[9] = tested on: Mus musculus; assay: Antitumor activity against L-1210 cells in female BDF1 mice expressed as percent T/C at dose 50 mg/kg; type: functional; procedure, shortened: as §2
[10] = tested on: Mus musculus; assay: Antitumor activity against MH 134 cells in female C3H mice expressed as percent T/C at dose 50 mg/kg
[11] = tested on: Mus musculus; assay: Antitumor activity against MH 134 cells in female C3H mice expressed as percent T/C at dose 100 mg/kg
[12] = tested on: Mus musculus; assay: Antitumor activity against MH 134 cells in female C3H mice expressed as percent T/C at dose 200 mg/kg
[13] = tested on: Mus musculus; assay: Antitumor activity against Meth A cells in female Balb/c mice expressed as percent T/C at dose 50 mg/kg
[14] = tested on: Mus musculus; assay: Antitumor activity against Meth A cells in female Balb/c mice expressed as percent T/C at dose 100 mg/kg
[15] = tested on: Mus musculus; assay: Antitumor activity against Meth A cells in female Balb/c mice expressed as percent T/C at dose 200 mg/kg
[16] = tested on: P388; assay: Percentage change in median survival time of P388 (leukemia) inoculated female mice following 30 mg/kg p.o.; conditions: route oral
[17] = tested on: Mus musculus; assay: Antitumor activity against L-1210 in female BDF1 mice expressed as percent T/C at dose 100 mg/kg; type: functional; procedure, shortened: as §2
[18] = tested on: Mus musculus; assay: Antitumor activity against L-1210 in female BDF1 mice expressed as percent T/C at dose 200 mg/kg; type: functional; procedure, shortened: as §2
[19] = tested on: Mus musculus; assay: Antitumor activity against L-1210 in female BDF1 mice expressed as percent T/C at dose 300 mg/kg; type: functional; procedure, shortened: as §2
[20] = tested on: Mus musculus; assay: Antitumor activity against L-1210 in female BDF1 mice expressed as percent T/C at dose 50 mg/kg; type: functional; procedure, shortened: as §2
[21] = tested on: Mus musculus; assay: Antitumor activity against MH 134 cells in female C3H mice expressed as percent T/C at dose 50 mg/kg; remark: listed apart in the source
[22] = tested on: Mus musculus; assay: Antitumor activity against MH 134 cells in female C3H mice expressed as percent T/C at dose 100 mg/kg; remark: listed apart in the source
[23] = tested on: Mus musculus; assay: Antitumor activity against MH 134 cells in female C3H mice expressed as percent T/C at dose 200 mg/kg; remark: listed apart in the source

Structure (SMILES): Cc1ccccc1C(=O)n1c(=O)c(F)cn(C(=O)Oc2ccccc2)c1=O
- T/C [1]: 106%
- T/C [2]: 100%
- T/C [3]: 129%
- T/C [4]: 135%

Structure (SMILES): CCOC(=O)n1cc(F)c(=O)n(C(=O)c2ccccc2)c1=O
- T/C [1]: 116%
- T/C [2]: 103%
- T/C [3]: 123%
- T/C [4]: 83%

Structure (SMILES): Cc1ccccc1C(=O)n1c(=O)c(F)cn(C(=O)OCc2ccccc2)c1=O
- T/C [1]: 108%
- T/C [3]: 125%
- T/C [4]: 110%

Structure (SMILES): CC(=O)n1cc(F)c(=O)n(C(=O)OCc2ccccc2)c1=O
- T/C [1]: 105%
- T/C [3]: 116%
- T/C [4]: 112%

Structure (SMILES): CCCCCCC(=O)n1c(=O)c(F)cn(C(=O)OCC)c1=O
- T/C [1]: 119%
- T/C [2]: 110%
- T/C [3]: 118%
- T/C [4]: 74%

Structure (SMILES): Cc1ccccc1C(=O)n1c(=O)c(F)cn(C(=O)O[C@H]2CCC3(C)C(=CCC4[C@@H]3CCC3(C)[C@@H](C(C)CCCC(C)C)CC[C@@H]43)C2)c1=O (stereo partly specified)
- T/C [1]: 98%
- T/C [3]: 100%
- T/C [4]: 112%

Structure (SMILES): O=C(Oc1ccccc1)n1cc(F)c(=O)n(C(=O)c2ccccc2)c1=O
- T/C [1]: 112%
- T/C [2]: 99%
- T/C [3]: 119%
- T/C [4]: 107%

Structure (SMILES): CCCCCCOC(=O)n1cc(F)c(=O)n(C(=O)c2ccccc2C)c1=O
- T/C [1]: 106%
- T/C [2]: 100%
- T/C [3]: 96%
- T/C [4]: 147%

Structure (SMILES): O=C(OCc1ccccc1)n1c(=O)[nH]cc(F)c1=O
- T/C [1]: 101%
- T/C [3]: 110%
- T/C [4]: 96%

Structure (SMILES): CC(=O)n1cc(F)c(=O)n(C(=O)c2ccccc2)c1=O
- T/C [1]: 116%
- T/C [2]: 108%
- T/C [3]: 144%
- T/C [4]: 99%

Structure (SMILES): CC(=O)n1c(=O)c(F)cn(C(=O)c2ccccc2C)c1=O
- T/C [5]: 111%
- T/C [1]: 114%
- T/C [2]: 97%
- T/C [3]: 108%

Structure (SMILES): Cc1ccccc1C(=O)n1c(=O)c(F)cn(C(=O)C(C)C)c1=O
- T/C [1]: 112%
- T/C [2]: 110%
- T/C [3]: 116%
- T/C [4]: 169%

Structure (SMILES): CC(=O)n1cc(F)c(=O)n(C(=O)c2ccccc2C)c1=O
- T/C [1]: 111%
- T/C [6]: 128%
- T/C [7]: 136%
- T/C [8]: 167%
- T/C [9]: 110%
- T/C [10]: 61%
- T/C [11]: 43%
- T/C [12]: 25%
- T/C [13]: 71%
- T/C [14]: 58%
- T/C [15]: 32%
- T/C [2]: 121%
- T/C [3]: 151%
- T/C [4]: 121%

Structure (SMILES): CC(=O)n1cc(F)c(=O)n(C(C)=O)c1=O
- T/C [5]: 103%
- T/C [1]: 103%
- T/C [2]: 112%
- T/C [3]: 86%

Structure (SMILES): COC(=O)n1cc(F)c(=O)n(C(=O)c2ccccc2C)c1=O
- T/C [1]: 112%
- T/C [2]: 101%
- T/C [3]: 138%
- T/C [4]: 142%

Structure (SMILES): CCC(=O)n1cc(F)c(=O)n(C(=O)c2ccccc2C)c1=O
- T/C [1]: 112%
- T/C [2]: 103%
- T/C [3]: 136%
- T/C [4]: 138%

Structure (SMILES): Cc1ccccc1C(=O)n1c(=O)[nH]cc(F)c1=O
- T/C [1]: 127%
- T/C [16]: 124%
- T/C [3]: 103%

Structure (SMILES): O=c1[nH]c(=O)n(C2CCCO2)cc1F (stereo unspecified) [TEGAFUR]
- T/C [5]: 111%
- T/C [1]: 104%
- T/C [17]: 124%
- T/C [18]: 143%
- T/C [19]: 102%
- T/C [20]: 110%
- T/C [21]: 70%
- T/C [22]: 58%
- T/C [23]: 57%
- T/C [13]: 82%
- T/C [14]: 53%
- T/C [15]: 19%
- T/C [2]: 115%
- T/C [3]: 136%
- T/C [4]: 106%

Structure (SMILES): CCOC(=O)n1cc(F)c(=O)n(C(=O)c2ccccc2C)c1=O
- T/C [1]: 125%
- T/C [2]: 112%
- T/C [3]: 127%
- T/C [4]: 164%

Structure (SMILES): CCOC(=O)n1cc(F)c(=O)n(C(=O)CC)c1=O
- T/C [1]: 112%
- T/C [2]: 105%
- T/C [3]: 82%
- T/C [4]: 52%

Structure (SMILES): O=C(Oc1ccccc1)n1c(=O)[nH]cc(F)c1=O
- T/C [5]: 97%
- T/C [1]: 101%
- T/C [2]: 112%
- T/C [3]: 83%

Structure (SMILES): CCOC(=O)n1cc(F)c(=O)n(C(C)=O)c1=O
- T/C [5]: 94%
- T/C [1]: 115%
- T/C [2]: 103%
- T/C [3]: 59%

Structure (SMILES): CCC(=O)n1cc(F)c(=O)n(C(=O)c2ccccc2)c1=O
- T/C [1]: 119%
- T/C [2]: 110%
- T/C [3]: 130%
- T/C [4]: 90%

Structure (SMILES): O=c1[nH]cc(F)c(=O)[nH]1 [FLUOROURACIL]
- T/C [5]: 127%
- T/C [1]: 76%
- T/C [2]: 135%
